Experimental data: ChEMBL document CHEMBL3997766, “Synthesis and pre-clinical studies of new amino-acid ester thiazolide prodrugs” (Eur J Med Chem, 2017)

Experiments:
Rattus norvegicus [1] = test: Toxicity in Sprague-Dawley rat assessed as mucosal hyperplasia in duodenum at 75 mg/kg administered as oral gavage qd for 28 consecutive days followed by 2 weeks recovery period by microscopic method; assay type: organism-based; conditions: in vivo, 336 h
How it was run: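 Sub-acute oral toxicity study in Sprague-Dawley rats. The drug was given once daily for 28 consecutive days at 10, 30 or 75 mg/kg, formulated as a suspension. There were 4 groups of up to 30 rats each (15 male, 15 female). The study evaluated systemic exposure to the drug.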

Rattus norvegicus [2] = test: Elimination half life in Sprague-Dawley rat assessed as Tizoxanide level in plasma at 6.3 mg/kg, iv administered as single dose; assay type: ADME, organism-based; conditions: in vivo
Canis familiaris [3] = test: Toxicity in Beagle dog assessed as effect on hematology up to 25 mg/kg, po administered as gelatin capsule once daily for 28 days measured on day 29; assay type: organism-based, Canis lupus familiaris; conditions: in vivo, 672 h
How it was run: (§1)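 Sub-acute study in Beagle dogs dosed orally by gelatin capsule at 5, 15 and 25 mg/kg once a day for 28 consecutive days.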

Rattus norvegicus [4] = test: Toxicity in Sprague-Dawley rat assessed as decrease in prothrombine time at 10 to 75 mg/kg administered as oral gavage qd for 28 consecutive days followed by 2 weeks recovery period measured on day 43; assay type: organism-based; conditions: in vivo, 336 h
How it was run: (§2)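 Sub-acute study in Sprague-Dawley rats dosed orally with a suspension at 10, 30 and 75 mg/kg once daily for 28 consecutive days. Four groups of up to 30 rats each (15M/15F).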

Rattus norvegicus [5] = test: Toxicity in Sprague-Dawley rat assessed as eosinophilic cytoplasmic bodies in epithelial cells of stomach at 10 to 75 mg/kg administered as oral gavage qd for 28 consecutive days measured on day 29 by microscopic method; assay type: organism-based; conditions: in vivo
How it was run: (§3)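 Sub-acute study in Sprague-Dawley rats: 10, 30 or 75 mg/kg given orally once a day for 28 consecutive days as a yellow suspension. There were 4 groups of up to 30 rats each (15M/15F), including a control. Body weight, clinical observations and terminal findings were assessed.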

Canis familiaris [6] = test: Toxicity in Beagle dog assessed as emesis at 25 mg/kg, po administered as gelatin capsule once daily for 28 days measured on day 29; assay type: organism-based, Canis lupus familiaris; conditions: in vivo, 672 h; how it was run: as §1
Rattus norvegicus [7] = test: Toxicity in Sprague-Dawley rat assessed as mixed cell inflammation in stomach at 30 to 75 mg/kg administered as oral gavage qd for 28 consecutive days measured on day 29 by microscopic method; assay type: organism-based; conditions: in vivo; how it was run: as §3
Canis familiaris [8] = test: Toxicity in Beagle dog assessed as decrease in cholesterol level up to 25 mg/kg, po administered as gelatin capsule once daily for 28 days measured on day 29; assay type: organism-based, Canis lupus familiaris; conditions: in vivo, 672 h; how it was run: as §1
Rattus norvegicus [9] = test: Toxicity in Sprague-Dawley rat assessed as increase in spleen to body weight ratio at 75 mg/kg administered as oral gavage qd for 28 consecutive days measured on day 29; assay type: organism-based; conditions: in vivo; how it was run: as §2
Rattus norvegicus [10] = test: Toxicity in Sprague-Dawley rat assessed as body weight gain at 75 mg/kg administered as oral gavage qd for 28 consecutive days measured during last 2 weeks of dosing relative to control; assay type: organism-based; conditions: in vivo, 336 h; how it was run: as §2
Rattus norvegicus [11] = test: Toxicity in Sprague-Dawley rat assessed as hemorrhage in duodenum at 75 mg/kg administered as oral gavage qd for 28 consecutive days followed by 2 weeks recovery period by microscopic method; assay type: organism-based; conditions: in vivo, 336 h; how it was run: as §2
Plasma [12] = test: Prodrug activation in Sprague-Dawley rat assessed as tizoxanide formation in plasma at 6.3 mg/kg, iv administered as single dose measured after 5 mins; assay type: organism-based; conditions: in vivo
How it was run: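 Rats in groups of three got a single oral dose (30 mg/kg) or a single intravenous injection (6 mg/kg). Serial blood samples were taken at 5, 10, 15 and 30 min and at 1, 2, 4, 8, 23 and 24 h post-dose for plasma drug and glucuronide levels. Bioavailability came from oral versus intravenous AUC after dose correction to 30 mg/kg.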

Rattus norvegicus [13] = test: Toxicity in Sprague-Dawley rat assessed as eosinophilic cytoplasmic bodies in epithelial cells of stomach at 10 to 75 mg/kg administered as oral gavage qd for 28 consecutive days followed by 2 weeks recovery period by microscopic method; assay type: organism-based; conditions: in vivo, 336 h; how it was run: as §2
Canis familiaris [14] = test: Toxicity in Beagle dog up to 25 mg/kg, po administered as gelatin capsule once daily for 28 days measured on day 29 followed by two weeks of recovery period; assay type: organism-based, Canis lupus familiaris; conditions: in vivo, 672 h; how it was run: as §1
Canis familiaris [15] = test: Toxicity in Beagle dog assessed as effect on urinalysis parameters up to 25 mg/kg, po administered as gelatin capsule once daily for 28 days measured on day 29; assay type: organism-based, Canis lupus familiaris; conditions: in vivo, 672 h; how it was run: as §1
Rattus norvegicus [16] = test: Cmax in Sprague-Dawley rat assessed as tizoxanide-glucuronide level in plasma at 30 mg/kg, po administered as single dose; assay type: ADME, organism-based; set-up: dose 30 mg/kg, route oral; conditions: in vivo
How it was run: (§4)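 Rats in groups of three received one compound as a single oral dose (30 mg/kg) or a single intravenous injection (6 mg/kg), with four compounds studied separately. Serial blood samples were drawn at 5, 10, 15 and 30 min and at 1, 2, 4, 8, 23 and 24 h post-dose. Plasma parent drug and metabolites were quantified and PK parameters were derived.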

Rattus norvegicus [17] = test: Toxicity in Sprague-Dawley rat assessed as epithelial hyperplasia in stomach at 75 mg/kg administered as oral gavage qd for 28 consecutive days followed by 2 weeks recovery period by microscopic method; assay type: organism-based; conditions: in vivo, 336 h; how it was run: as §2
Rattus norvegicus [18] = test: Elimination half life in Sprague-Dawley rat assessed as Tizoxanide level at 6.3 mg/kg, iv administered as single dose; assay type: ADME, organism-based; conditions: in vivo
Rattus norvegicus [19] = test: Toxicity in Sprague-Dawley rat assessed as effect on respiratory rate by measuring minute volume dose at 1000 mg/kg administered as single dose via oral gavage; assay type: organism-based; conditions: in vivo
How it was run: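 Conscious rats in three groups of six (3M/3F) got single oral gavage doses of 100, 300 or 1000 mg/kg, with an untreated control group. Respiratory rate (breaths per minute), tidal volume and minute volume were recorded.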

Canis familiaris [20] = test: Toxicity in Beagle dog up to 25 mg/kg, po administered as gelatin capsule once daily for 28 days by ophthalmoscopic method; assay type: organism-based, Canis lupus familiaris; conditions: in vivo, 672 h; how it was run: as §1
Rattus norvegicus [21] = test: Toxicity in Sprague-Dawley rat assessed as decrease in absolute kidney weight at 75 mg/kg administered as oral gavage qd for 28 consecutive days measured on day 29; assay type: organism-based; conditions: in vivo; how it was run: as §2
Rattus norvegicus [22] = test: Toxicity in Sprague-Dawley rat assessed as hemorrhage in stomach at 30 to 75 mg/kg administered as oral gavage qd for 28 consecutive days measured on day 29 by microscopic method; assay type: organism-based; conditions: in vivo; how it was run: as §3
Rattus norvegicus [23] = test: Cmax in Sprague-Dawley rat assessed as Tizoxanide-glucuronide level in plasma at 6 mg/kg, iv administered as single dose; assay type: ADME, organism-based; set-up: dose 6 mg/kg, route intravenous; conditions: in vivo; how it was run: as §4
Rattus norvegicus [24] = test: Toxicity in Sprague-Dawley rat assessed as erosions in stomach at 30 to 75 mg/kg administered as oral gavage qd for 28 consecutive days measured on day 29 by microscopic method; assay type: organism-based; conditions: in vivo; how it was run: as §3
Plasma [25] = test: Drug metabolism in Sprague-Dawley rat assessed as tizoxanide-glucuronide level in plasma administered via oral gavage qd for 28 consecutive days; assay type: ADME
How it was run: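 In a sub-acute study, Sprague-Dawley rats were dosed once daily for 28 consecutive days at 10, 30 or 75 mg/kg, given as a yellow suspension. There were four groups of up to 30 rats each (15M/15F) to assess systemic exposure.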

Rattus norvegicus [26] = test: Toxicity in Sprague-Dawley rat assessed as eosinophilic cytoplasmic bodies in leukocytes of duodenum at 75 mg/kg administered as oral gavage qd for 28 consecutive days followed by 2 weeks recovery period by microscopic method; assay type: organism-based; conditions: in vivo, 336 h; how it was run: as §2

For CC(C)(C)[C@H](N)C(=O)Oc1ccccc1C(=O)Nc1ncc([N+](=O)[O-])s1.Cl, the Activity (Rattus norvegicus [1]) was “Non-Toxic”, the “beta t1/2” value (Rattus norvegicus [2]) was 22.8 min and the Activity (Canis familiaris [3]) was “Non-Toxic”. For the same compound, the Activity (Rattus norvegicus [4]) was “Toxic”, the Activity (Rattus norvegicus [5]) was “Toxic” and the Activity (Canis familiaris [6]) was “Toxic”. The Activity (Rattus norvegicus [7]) was “Toxic”, the Activity (Canis familiaris [8]) was “Toxic” and the Activity (Rattus norvegicus [9]) was “Toxic”. The Activity (Rattus norvegicus [10]) was 4 to 5%, the Activity (Rattus norvegicus [11]) was “Non-Toxic” and the Drug metabolism (Plasma [12]) was “Metabolite_Detected”. For the same compound, the Activity (Rattus norvegicus [13]) was “Non-Toxic”, the Activity (Canis familiaris [14]) was “Non-Toxic” and the Activity (Canis familiaris [15]) was “Non-Toxic”. For the same compound, the Cmax (Rattus norvegicus [16]) was 18.6 µg/mL, the Activity (Rattus norvegicus [17]) was “Non-Toxic” and the “beta t1/2” value (Rattus norvegicus [18]) was 22.8 min. The Activity (Rattus norvegicus [19]) was “Toxic”, the Activity (Canis familiaris [20]) was “Non-Toxic” and the Activity (Rattus norvegicus [21]) was “Toxic”. For the same compound, the Activity (Rattus norvegicus [22]) was “Toxic”, the Cmax (Rattus norvegicus [23]) was 7.89 µg/mL and the Activity (Rattus norvegicus [24]) was “Toxic”. The Drug metabolism (Plasma [25]) was “Dose-dependent effect” and the Activity (Rattus norvegicus [26]) was “Non-Toxic”.
